Assay results as given in ChEMBL document CHEMBL1156758, “Quantitative analyses of aggregation, autofluorescence, and reactivity artifacts in a screen for inhibitors of a thiol protease” (J Med Chem, 2010).
pIC50: −log10 of the molar value.

What was measured:
[1] = Inhibition of Beta-lactamase AmpC by quantitative high throughput screening
Cruzipain [2] = target: T1, Cruzipain (Trypanosoma cruzi, UniProt P25779); test: Inhibition of Trypanosoma cruzi cruzain by quantitative high throughput screening
Procedure, shortened: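 1536-well qHTS in 100 mM acetate pH 5.5 with 5 mM DTT, 4 μL final volume. Two conditions: 0.01% Triton X-100 with 1.5 nM cruzain, or 0.00005% Triton with 3 nM cruzain. Seven compound concentrations from 57.5 μM to 3.7 nM, preincubated 15 min at room temperature. Then 2 μM Z-Phe-Arg-AMC added. Fluorescence (ex 340/em 450) read kinetically over 60 s. Initial-rate data fitted to a four-parameter Hill equation.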

Cruzipain [3] = target: T1, Cruzipain; test: Inhibition of Trypanosoma cruzi cruzain by Flexstation microplate spectrofluorimetry
Procedure, shortened: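 Secondary 96-well assay: 0.4 nM cruzain in 0.1 M sodium acetate pH 5.5, 5 mM DTT, with or without 0.01% Triton X-100. Compound from 200x DMSO stock preincubated with enzyme 15 min. Reaction started with Z-Phe-Arg-AMC at 2.5 μM final (Km 2 μM) and followed for 5 min. Percent inhibition taken from initial rates versus a DMSO control. Each assay run at least twice.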

T1 sequence (P25779 whole entry): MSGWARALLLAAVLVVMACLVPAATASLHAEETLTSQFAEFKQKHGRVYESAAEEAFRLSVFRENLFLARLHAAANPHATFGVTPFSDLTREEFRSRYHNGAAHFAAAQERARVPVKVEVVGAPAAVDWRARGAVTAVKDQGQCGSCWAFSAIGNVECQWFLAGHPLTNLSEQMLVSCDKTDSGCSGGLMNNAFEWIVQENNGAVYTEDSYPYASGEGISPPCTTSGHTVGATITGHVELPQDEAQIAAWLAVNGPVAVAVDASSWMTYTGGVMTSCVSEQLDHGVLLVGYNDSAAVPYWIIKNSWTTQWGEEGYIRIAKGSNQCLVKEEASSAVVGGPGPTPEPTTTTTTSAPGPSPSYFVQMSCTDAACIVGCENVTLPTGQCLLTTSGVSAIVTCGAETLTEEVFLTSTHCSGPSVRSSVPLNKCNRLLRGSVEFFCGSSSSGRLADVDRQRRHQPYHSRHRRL

Row | Structure (SMILES) | pIC50 [1] | pIC50 (Cruzipain [2]) | pIC50 (Cruzipain [3])
1 | O=[N+]([O-])c1ccccc1S(=O)(=O)NC[C@H]1CC[C@H](CNCC2CCc3ccccc3C2)CC1 (some centres not stated) | 4.89 | < 4.22 | < 3.92
2 | CCCCC/C=C\C/C=C\C/C=C\C/C=C\CCCC(=O)Nc1ccc(O)cc1 | 5.00 | < 4.22 | 4.52
3 | Cc1cc(NC(=O)c2cc(CC(C)C)on2)no1 | 5.40 | < 4.22 | 3.92
4 | COc1ccc(S(=O)(=O)Nc2nc3ccccc3nc2NCc2ccc3c(c2)OCO3)cc1 |  |  | 4.92
5 | O=C(Nc1nc(-c2ccc(S(=O)(=O)N3CCCCCC3)cc2)cs1)c1cccs1 | 5.10 | < 4.22 | 4.92
6 | Oc1cc(-c2ccc(Cl)c(Cl)c2)[nH]n1 | 4.89 | < 4.22 | 4.92
7 | O=C(CS[n+]1cc(-c2ccc(F)cc2)cs1)NC(=O)NCc1ccco1 | 5.52 | < 4.22 | 4.22
8 | O=C(CSc1nnc(-c2ccccc2)o1)N1CCN(c2ccccc2)CC1 | 4.89 | < 4.22 | 4.52
9 | CCn1ccnc1C(O)c1cccc(OC)c1OC (configuration not stated) | 5.40 | < 4.22 | < 3.92
10 | O=C(Nc1ccc(/N=N/c2ccccc2)cc1)c1cccc(Cl)c1 |  |  | 4.92
11 | Cc1ccc(Cl)cc1NC(=O)CCC(=O)Nc1cc(Cl)ccc1C |  |  | 4.92
12 | C=C(C)CSc1cc(N)c(C#N)c(-c2ccc(C)cc2)c1C#N | 5.22 | < 4.22 | 4.92
13 | Cc1ccc(NC(=O)CSC(N)=O)cc1Cl | 4.89 | < 4.22 | < 3.92
14 | CCc1ccc(C(=O)CSC2=C(C#N)C(c3ccco3)C(C(C)=O)=C(C)N2)cc1 (configuration not stated) | 4.89 | < 4.22 | 4.52
15 | c1ccc(-c2cc3c(NCC4COc5ccccc5O4)ncnc3s2)cc1 (configuration not stated) |  |  | 4.92
16 | CCN(Cc1ccccc1)c1nc2c(S(=O)(=O)c3ccccc3)nnn2c2ccc(Cl)cc12 |  |  | 4.92
17 | Cc1cccc(NS(=O)(=O)c2ccc(C)c(C(=O)OCC(=O)Nc3cc(C)on3)c2)c1 | 5.00 | < 4.22 | 4.52
18 | O=C(Cn1c(=O)oc2ccccc21)Nc1oc(-c2ccccc2)c(-c2ccccc2)c1O | 4.89 | < 4.22 | 4.92
19 | O=C(Nc1nc(-c2cccs2)cs1)c1ccc(S(=O)(=O)N2CCCC2)cc1 | 4.89 | < 4.22 | 4.92
20 | O=C(COC(=O)c1cccc(Oc2ccccc2)c1)Nc1nnc(-c2ccccc2)o1 | 4.80 | < 4.22 | 4.92
21 | Cn1c(C(C#N)C(=O)c2sc3ccccc3c2Cl)nc2ccccc21 (configuration not stated) | 4.89 | < 4.22 | 4.92

Row | Structure (SMILES) | pIC50 [1] | pIC50 (Cruzipain [2]) | pIC50 (Cruzipain [3])
22 | O=C(COC(=O)c1cc(-c2ccco2)nc2ccccc12)NCc1ccc2c(c1)OCO2 | 4.89 | < 4.22 | 4.52
23 | COC(=O)c1ccc(-c2nc(-c3ccc(Br)o3)no2)cc1 | 5.40 | < 4.22 | 4.52
24 | Cc1ccc(C(=O)Nc2nc(-c3cc(Cl)sc3Cl)cs2)cc1 |  |  | 4.92
25 | COc1ccc(C(=O)Nc2nncs2)c(OC)c1 | 5.40 | < 4.22 | < 3.92
26 | O=C(c1ccccc1)c1cn(CC(=O)N2CCCC2)c2ccccc12 | 5.40 | < 4.22 | 3.92
27 | Cc1cc(=O)oc2cc(OCC#N)ccc12 | 5.40 | < 4.22 | < 3.92
28 | Cc1sc(NC(=S)NC(=O)C2CCCCC2)c(C(N)=O)c1C |  |  | 4.92
29 | Cn1cnnc1SCC(=O)Nc1sc2c(c1C(N)=O)CCC2 | 5.00 | < 4.22 | 3.92
30 | CCSc1nnc(NC(=O)c2ccc(Br)s2)s1 | 5.00 | < 4.22 | 4.92
31 | NC(=O)SCC(=O)Nc1cccc(Cl)c1 | 5.10 | < 4.22 | < 3.92
32 | O=C(Nc1nc(-c2cccc(Br)c2)cs1)Oc1ccccc1 |  |  | 4.52
33 | Cc1ccc(-c2csc(NC(=O)c3ccno3)n2)cc1 | 5.10 | < 4.22 | < 3.92
34 | N#Cc1c(-c2ccccc2)cc(-c2ccco2)c(C#N)c1N | 5.22 | < 4.22 | 4.92
35 | O=C(CSCc1ccc(Cl)cc1)c1ccco1 | 5.00 | < 4.22 | 3.92
36 | Cc1cc(NC(=O)Cc2cccs2)no1 | 4.89 | < 4.22 | 4.52
37 | COc1ccc(/C=N/NC(=O)c2ccc(Br)cc2)cc1Cn1cc(Cl)cn1 |  |  | 4.92
38 | C=CCNC(=O)c1cc([N+](=O)[O-])cc2c(=O)[nH]c(Nc3ccc(Cl)c(Cl)c3)nc12 | 5.70 | < 4.22 | 
39 | O=c1c(O)c(-c2ccc(O)c(O)c2)oc2cc(O)ccc12 [FISETIN] | 4.89 | < 4.22 | 4.52
40 | CCCCCCNC(=O)Nc1ccc(S(=O)(=O)Nc2ccc(CCNC[C@H](O)COc3ccc(O)cc3)cc2)cc1 [L-755507] |  | < 4.22 | 4.92
41 | O=C(c1ccc(OCCN2CCCCC2)cc1)c1c(-c2ccc(O)cc2)sc2cc(O)ccc12 [RALOXIFENE] | 5.30 | < 4.22 | 
